7 compounds from ChEMBL document CHEMBL3244414, “Structure-activity relationships among the O-acyl derivatives of leucomycin. Correlation of minimal inhibitory concentrations with binding to Escherichia coli ribosomes” (J Med Chem, 1977) can be followed below.

SMILES strings stand for the structures. ≈ marks a conversion by molar mass, not a printed value.

The test system of assay [1] is Bacillus spizizenii. In words: Antimicrobial activity against Bacillus subtilis ATCC 6633 by agar dilution method. It counts as functional. The essentials:
(§1)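 Read-out is the minimal inhibitory concentration, found by agar dilution against the named strain.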
On the technique in general: In agar dilution the substance is mixed into plates at graded concentrations.

For assay [2], the system named is Staphylococcus aureus. In words: Antimicrobial activity against Staphylococcus aureus ATCC 6538P by agar dilution method. It counts as functional. In a few lines:
as §1

Assay [3] concerns Klebsiella pneumoniae. The assay is described as follows: Antimicrobial activity against Klebsiella pneumoniae ATCC 10031 by agar dilution method. The assay is classed as functional. The essentials: as §1
Assay [4] addresses Bacterial 70S ribosome. The assay is described as follows: (§2) Displacement of [14C]erythromycin from Escherichia coli ribosomes after 30 mins by scintillation spectrometer analysis. In a few lines: (§3)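 NH4Cl-washed E. coli ribosomes with [14C]erythromycin A and varied competitor concentrations in 0.01 M Tris-HCl pH 7.2, 0.1 M KCl, 0.004 M MgCl2, 0.01 M NH4Cl. Incubated 30 min at 24 °C, stopped by dilution in cold Tris/KCl/MgCl2 buffer, membrane-filtered, washed three times, dried, scintillation counted. Reports the concentration giving 50% inhibition of binding.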

The target in assay [5] is Bacterial 70S ribosome (Bacteria) (UniProt P0A7V0+P60723+P0AG67+P0A7R5+P0A7R9+P0A7S3+P0A7S9+P0AG59+P0ADZ4+P0A7T3+P0AG63+P0A7T7+P0A7U3+P0A7U7+P68679+P0A7V3+P0A7V8+P0A7W1+P02358+P02359+P0A7W7+P0A7X3+P0A7J3+P0A7J7+P0AA10+P0ADY3+P02413+P0ADY7+P0AG44+P0C018+P0A7K6+P0A7L0+P0A7L3+P0AG48+P61175+P0ADZ0+P60624+P68919+P0A7L8+P0A7M2+P0A7M6+P60422+P0AG51+P0A7N1+P0A7M9+P0A7N4+P0A7N9+P0A7P5+P0A7Q1+Q2EEQ2+P0A7Q6+P60438+P62399+P0AG55+P0A7K2). The assay is described as §2. In a few lines: as §3

Where [6] appears, read: Bacillus spizizenii, ATCC 6633, read-out: MIC.
Setting [7] is: Staphylococcus aureus, ATCC 6538P, read-out: MIC.
Where [8] appears, read: Klebsiella pneumoniae, ATCC 10031, read-out: MIC.

A word on the MIC: it is the lowest concentration found to suppress growth. For orientation: IC50 means the concentration at which inhibition is half-maximal. Read a high IC50 as a need for much substance. For the compound `CCCC(=O)O[C@H]1[C@H](C)O[C@@H](O[C@H]2[C@H](N(C)C)[C@@H](OC(C)=O)[C@H](O[C@H]3[C@@H](CC=O)C[C@@H](C)[C@@H](OC(C)=O)/C=C/C=C/C[C@@H](C)OC(=O)C[C@@H](OC(C)=O)[C@@H]3OC)O[C@@H]2C)C[C@@]1(C)O`, the values for the MIC in assay [1] (setting [6]), in assay [2] (setting [7]) and in assay [3] (setting [8]) were 1.6 µg/mL (≈ 1.78 µM), 1.6 µg/mL (≈ 1.78 µM) and 100 µg/mL (≈ 111 µM), respectively. The concentration for half-maximal inhibition (IC50) in assay [4] worked out at 33100 nM. This compound also showed a pK50 in assay [5] of 4.5.

On to `CCCC(=O)O[C@H]1[C@H](C)O[C@@H](O[C@H]2[C@H](N(C)C)[C@@H](O)[C@H](O[C@H]3[C@@H](CC=O)C[C@@H](C)[C@@H](OC(C)=O)/C=C/C=C/C[C@@H](C)OC(=O)C[C@@H](OC(C)=O)[C@@H]3OC)O[C@@H]2C)C[C@@]1(C)O`, for which the results for the MIC in assay [1] (setting [6]), in assay [2] (setting [7]) and in assay [3] (setting [8]) were 0.8 µg/mL (≈ 0.935 µM), 1.6 µg/mL (≈ 1.87 µM) and 100 µg/mL (≈ 117 µM), respectively. In assay [4], this compound yielded an IC50 of 2200 nM. Further, in assay [5], the pK50 stood at 5.7.

Take `CCCC(=O)O[C@H]1/C=C/C=C/C[C@@H](C)OC(=O)C[C@@H](OC(C)=O)[C@H](OC)[C@@H](O[C@@H]2O[C@H](C)[C@@H](O[C@H]3C[C@@](C)(O)[C@@H](OC(=O)CC(C)C)[C@H](C)O3)[C@H](N(C)C)[C@H]2O)[C@@H](CC=O)C[C@H]1C`: the MIC in assay [1] (setting [6]) was 1.6 µg/mL (≈ 1.78 µM); in assay [2] (setting [7]) it was 3.1 µg/mL (≈ 3.45 µM); in assay [3] (setting [8]) it was 100 µg/mL (≈ 111 µM). This compound yielded an IC50 in assay [4] of 1900 nM. Moreover, the pK50 in assay [5] amounted to 5.7.

Regarding `CO[C@@H]1[C@@H](O[C@@H]2O[C@H](C)[C@@H](O[C@H]3C[C@@](C)(O)[C@@H](OC(=O)CC(C)C)[C@H](C)O3)[C@H](N(C)C)[C@H]2O)[C@@H](CC=O)C[C@@H](C)[C@@H](O)/C=C/C=C/C[C@@H](C)OC(=O)C[C@H]1O` (stereo in doubt; 2) [KITASAMYCIN], the values for the MIC in assay [1], in assay [2] and in assay [3] were 0.4 µg/mL (≈ 0.509 µM), 1.6 µg/mL (≈ 2.04 µM) and 25 µg/mL (≈ 31.8 µM), respectively. In assay [4], this compound had an IC50 of 1000 nM. In assay [5], this compound came in with a pK50 of 6.

As for `CO[C@@H]1[C@@H](O[C@@H]2O[C@H](C)[C@@H](O[C@H]3C[C@@](C)(O)[C@@H](OC(=O)CC(C)C)[C@H](C)O3)[C@H](N(C)C)[C@H]2O)[C@@H](CC=O)C[C@@H](C)[C@@H](OC(C)=O)/C=C/C=C/C[C@@H](C)OC(=O)C[C@H]1O`, the figures for the MIC in assay [1] (setting [6]), in assay [2] (setting [7]) and in assay [3] (setting [8]) were 0.8 µg/mL (≈ 0.966 µM), 1.6 µg/mL (≈ 1.93 µM) and 50 µg/mL (≈ 60.4 µM), respectively. In assay [4], the IC50 came to 1100 nM. This compound had a pK50 in assay [5] of 6.

With `CC[C@H]1OC(=O)[C@H](C)[C@@H](O[C@H]2C[C@@](C)(OC)[C@@H](O)[C@H](C)O2)[C@H](C)[C@@H](O[C@@H]2O[C@H](C)C[C@H](N(C)C)[C@H]2O)[C@](C)(O)C[C@@H](C)C(=O)[C@H](C)[C@@H](O)[C@]1(C)O` [ERYTHROMYCIN], the minimum inhibitory concentration (MIC) in assay [1] (setting [6]) was 0.2 µg/mL (≈ 0.273 µM); in assay [2] (setting [7]), 0.4 µg/mL (≈ 0.545 µM); in assay [3] (setting [8]), 6.3 µg/mL (≈ 8.58 µM). This compound also registered an IC50 in assay [4] of 750 nM. This compound also showed a pK50 in assay [5] of 6.1.

Turning to `CCCC(=O)O[C@H]1[C@H](C)O[C@@H](O[C@H]2[C@H](N(C)C)[C@@H](OC(=O)CCCC(=O)O)[C@H](O[C@H]3[C@@H](CC=O)C[C@@H](C)[C@@H](O)/C=C/C=C/C[C@@H](C)OC(=O)C[C@@H](O)[C@@H]3OC)O[C@@H]2C)C[C@@]1(C)O`, the minimum inhibitory concentration (MIC) in assay [1] (setting [6]) stood at 0.8 µg/mL (≈ 0.903 µM); in assay [2] (setting [7]), 0.8 µg/mL (≈ 0.903 µM); in assay [3] (setting [8]) it was 25 µg/mL (≈ 28.2 µM). The same compound yielded an IC50 in assay [4] of 9300 nM. The compound further registered a pK50 in assay [5] of 5.
